This is an account of results in article PMC7686272 (Angewandte Chemie (International ed. in English), 2020).

The target of one assay is wildtype EGFR (Homo sapiens, UniProt P00533). Briefly: Western blot of total EGFR protein in wildtype EGFR Ba/F3 cells. The format is cell-based, murine. The settings on record: increasing concentrations, 6, 24 and 48 hours. The method in brief: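 Wildtype EGFR Ba/F3 cells exposed to rising test-compound concentrations for 6, 24 and 48 h, then lysed and immunoblotted for total EGFR with tubulin as loading control. Band densitometry was normalised to tubulin and expressed as percent EGFR remaining relative to DMSO control. The same treatment was run in parallel on L858R/T790M Ba/F3 cells.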
Background: In western blotting, separated proteins are transferred to a membrane and probed.

The target of the next assay is EGFR L858R/T790M (Homo sapiens, UniProt P00533, L858R/T790M). As to the kind of experiment: HTRF kinase assay of purified EGFR L858R/T790M. The format is biochemical. The settings on record: for IC50: read-out: IC50 against EGFR L858R/T790M, HTRF assay, purified enzyme. For orientation: Time-resolved FRET reads energy transfer from a long-lived donor to a nearby acceptor.

Assay [1] concerns L858R/T790M/C797S EGFR Ba/F3 cells. As to the kind of experiment: Ba/F3 cell proliferation assay, L858R/T790M/C797S EGFR. The format is cell-based, murine.
Assay [2] concerns L858R/T790M/L718Q EGFR Ba/F3 cells. Briefly: Ba/F3 cell proliferation assay, L858R/T790M/L718Q EGFR. The format is cell-based, murine.
A further assay addresses L858R/T790M EGFR (Homo sapiens, UniProt P00533, L858R/T790M). As to the kind of experiment: Western blot of total EGFR protein in L858R/T790M Ba/F3 cells. The conditions noted are these: L858R/T790M Ba/F3, 24 hours, 0.1 μM DDC-01-163; 10 μM pomalidomide, 1 μM JBJ-07-149 or increasing MLN4924. The format is cell-based, murine.
The next assay addresses CRBN (Homo sapiens, UniProt Q96SW2). Briefly: Cellular CRBN engagement assay. The format is cell-based. The conditions noted are these: restoration of BRD4BD2-GFP signal, Figure 2B.

The structures appear in SMILES notation. Read-outs that look alike come from different tables or passages of the source.

Chain of CRBN (Q96SW2 whole entry, species assumed): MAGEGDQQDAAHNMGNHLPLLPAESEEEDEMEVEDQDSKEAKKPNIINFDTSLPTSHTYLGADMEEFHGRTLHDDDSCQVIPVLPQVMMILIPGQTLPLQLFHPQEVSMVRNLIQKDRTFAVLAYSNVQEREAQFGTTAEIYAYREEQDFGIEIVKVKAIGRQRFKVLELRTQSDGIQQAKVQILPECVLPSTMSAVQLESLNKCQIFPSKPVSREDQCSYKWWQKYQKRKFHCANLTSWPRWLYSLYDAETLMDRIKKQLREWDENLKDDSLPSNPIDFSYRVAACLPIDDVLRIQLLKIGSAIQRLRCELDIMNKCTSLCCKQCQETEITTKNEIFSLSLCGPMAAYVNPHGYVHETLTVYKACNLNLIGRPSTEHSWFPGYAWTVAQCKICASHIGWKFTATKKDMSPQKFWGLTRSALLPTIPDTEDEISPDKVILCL

`O=C1CCC(N2C(=O)c3cccc(NCCOCCOCCOCCN4CCN(c5ccc(-c6ccc7c(c6)C(=O)N(C(C(=O)Nc6nccs6)c6cc(F)ccc6O)C7)cc5)CC4)c3C2=O)C(=O)N1` (stereo not drawn) [JBJ-07-038]: at wildtype EGFR, the “effect on EGFR protein levels in wildtype Ba/F3 cells” value is recorded as “did not affect protein levels”. Further, the IC50 on EGFR L858R/T790M came out at 19 nM.

With `O=C(Nc1nccs1)C(c1ccccc1)N1Cc2ccc(-c3ccc(N4CCNCC4)nc3)cc2C1=O` (stereo not drawn) [JBJ-07-149], the “sensitivity of LT/C797S EGFR Ba/F3 cells in cell proliferation assay” value in assay [1] (L858R/T790M/C797S EGFR Ba/F3 cells) is reported as “resistant”. For the same compound, the “sensitivity of LT/L718Q EGFR Ba/F3 cells in cell proliferation assay” value in assay [2] (L858R/T790M/L718Q EGFR Ba/F3 cells) is listed as “resistant”. Further, the IC50 at EGFR L858R/T790M was found to be 1.1 nM. Besides, on L858R/T790M EGFR, the “effect on EGFR degradation by DDC-01-163 (competition / rescue)” value (“effect … (competition / rescue)” below) was “prevented EGFR degradation”.

In the case of `O=C1CCC(N2C(=O)c3cccc(NCCOCCOCCOCCN4CCN(c5ccc(-c6ccc7c(c6)C(=O)N(C(C(=O)Nc6nccs6)c6cc(F)ccc6F)C7)cc5)CC4)c3C2=O)C(=O)N1` (stereo not drawn) [JBJ-07-200], the “effect on EGFR protein levels in wildtype Ba/F3 cells” value at wildtype EGFR is reported as “did not affect protein levels”. At EGFR L858R/T790M (ratio of IC50 values), the “reduction of biochemical activity compared to DDC-01-163” value was 9 fold and the “reduction of biochemical activity compared to JBJ-07-038” value is recorded as 21 fold. In addition, the IC50 at EGFR L858R/T790M stood at 390 nM. In addition, on CRBN, the “cellular CRBN engagement” value was “more potent CRBN engagement than JBJ-07-038”.

As to `NS(=O)(=O)OC[C@@H]1C[C@@H](n2ccc3c(N[C@H]4CCc5ccccc54)ncnc32)C[C@@H]1O` [MLN4924], the “effect … (competition / rescue)” value on L858R/T790M EGFR was “rescue EGFR degradation”.

On to `C=CC(=O)Nc1cc(Nc2nccc(-c3cn(C)c4ccccc34)n2)c(OC)cc1N(C)CCN(C)C` [osimertinib, reference compound], for which the “sensitivity of LT/C797S EGFR Ba/F3 cells in cell proliferation assay” value in assay [1] is on record as “resistant”. Also, the “sensitivity of LT/L718Q EGFR Ba/F3 cells in cell proliferation assay” value in assay [2] is on record as “resistant”.

For the compound `Nc1cccc2c1C(=O)N(C1CCC(=O)NC1=O)C2=O` (stereo not drawn) [pomalidomide], at L858R/T790M EGFR, the “effect … (competition / rescue)” value is recorded as “prevented EGFR degradation”.
